Measured values from article PMC11062432 (The Plant Cell, 2023).
Bridge positions count the residues as written; N and C are the ends. Ends that are not written are not given here.

How the values were obtained:
[1] = system: root growth; settings: overexpression or application of the peptide; ref Matos et al. 2008; Li et al. 2022; cited from earlier work
[2] = system: plasma membrane H^+-ATPase2; settings: roots; ref Haruta et al. 2014; cited from earlier work
[3] = system: BUPS2; assay: Pull-down assay, BUPS2 ectodomain; assay type: binding, Arabidopsis thaliana; settings: Flag-tagged ectodomain, His-tagged ZmRALFs
In short: (§1)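 FLAG-tagged Arabidopsis receptor ectodomains (from earlier work) were mixed with maize RALF mature peptides. The peptides were TrxA-His fusions expressed in E. coli BL21 (1 mm IPTG, 30 °C, 3–4 h), Ni-NTA-purified and desalted. The mix sat in 20 mm Tris pH 7.5, 1% CA630, rotating at 4 °C for 2 h. Ni-NTA beads were then added for 2 h more, followed by 5 washes. Read-out: SDS-PAGE and Western blot, anti-His and anti-FLAG.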

[4] = system: CrRLK1Ls; assay: Interaction of RALFs with CrRLK1Ls, overall; assay type: binding; settings: discussion summary
[5] = system: ANX1; assay: Pull-down assay, ANX1 ectodomain; assay type: binding, Arabidopsis thaliana; settings: Flag-tagged ectodomain, His-tagged ZmRALFs
In short: as §1

[6] = system: ANX2; assay: Pull-down assay, ANX2 ectodomain; assay type: binding, Arabidopsis thaliana; settings: Flag-tagged ectodomain, His-tagged ZmRALFs
In short: as §1

[7] = system: BUPS1; assay: Pull-down assay, BUPS1 ectodomain; assay type: binding, Arabidopsis thaliana; settings: Flag-tagged ectodomain, His-tagged ZmRALFs
In short: as §1

[8] = system: ZmLLG2; assay: Pull-down assay, ZmLLG2; assay type: binding, Zea mays; settings: MBP-tagged LLG, His-tagged RALFs
In short: (§2)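 MBP-tagged maize partners were expressed in E. coli BL21 (0.1–0.5 mm IPTG, 30 °C, 3–4 h), amylose-purified, eluted with maltose and desalted. Partners: LLGs without signal peptide, PEX2 N-terminal LRR domain, PEX4. Each was incubated with His-tagged maize RALFs in 20 mm Tris pH 7.5, 1% CA630 at 4 °C for 2 h, then Ni-NTA pull-down for 2 h and 5 washes. Read-out: SDS-PAGE and Western blot, anti-His and anti-MBP.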

[9] = system: ZmPEX2; assay: Pull-down assay, LRR domain of ZmPEX2; assay type: binding, Zea mays; settings: MBP-tagged N-terminal LRR domain of ZmPEX2, ZmRALFs
In short: as §2

[10] = system: ZmLLG1; assay: Pull-down assay, ZmLLG1; assay type: binding, Zea mays; settings: MBP-tagged LLG, His-tagged RALFs
In short: as §2

[11] = system: ZmPEX4; assay: Pull-down assay, full-length ZmPEX4; assay type: binding, Zea mays; settings: MBP-tagged full-length ZmPEX4, ZmRALFs
In short: as §2

[12] = target: 6xHis-ZmRALF3 (predicted mature peptide, pET53-DEST, refolded) (maize (Zea mays)); assay: MST
[13] = target: 6xHis-ZmRALF2 (predicted mature peptide, pET53-DEST, refolded) (maize (Zea mays)); assay: MST
[14] = target: 6xHis-ZmRALF1 (predicted mature peptide, pET53-DEST, refolded) (maize (Zea mays)); assay: MST

**Q.** Which “effect on root growth” value [1] does the source give for “AtRALF1: Clade IA Arabidopsis RALF (ATTKYISYQSLKRNSVPCSRRGASYYNCQNGAQANPYSRGCSKIARCRS; not fully specified; ends and bridges not checked; UniProt Q9SRY3 72-120, looked up)” here?
**A.** Its value is “inhibited rapid root growth”.

**Q.** What about the “effect on H^+-ATPase2 via FER” value [2] of the same substance?
**A.** The value was “inhibition of plasma membrane H^+-ATPase2 explaining extracellular alkalinization”.

**Q.** Which interaction in pull-down [3] does the source give for “MARLALVAAVVLCLLLATGPQGAISAEGMVSFDNLISCKVLGNCDKNLGPEASRPGKPANDYTRGCNPITGCRG (disulfide (positions not given here)) [ZmRALF1]” here?
**A.** The interaction in pull-down was “very weak interaction”.

**Q.** And the “interaction with CrRLK1Ls in words” value [4]?
**A.** The value was “very low (almost unspecific) binding”.

**Q.** And the interaction in pull-down [5]?
**A.** Its interaction in pull-down is “did not interact with Arabidopsis CrRLK1Ls”.

**Q.** What about the interaction in pull-down [6] of the same substance?
**A.** Its interaction in pull-down is “did not interact with Arabidopsis CrRLK1Ls”.

**Q.** What about the interaction in pull-down [7] of the same substance?
**A.** The interaction in pull-down was “did not interact with Arabidopsis CrRLK1Ls”.

**Q.** For “MARLGAGAVLALLVAVAAVAAFLAVPASAKSGELSAMGLLAAKGGSGAGPQKCSGAVGECDVDEAEELGLSGGGLGSDDAVRRTLAQRKPTNRYISYAALRADQVPCNKRGRSYYSNCEAQKAANPYRRGCSAITRCARNMN (disulfide (positions not given here)) [ZmRALF2]”, which interaction in pull-down [3] is on record?
**A.** The interaction in pull-down was “interacted more strongly with ANX1/2 and BUPS1/2 compared with ZmRALF3”.

**Q.** What about the interaction in pull-down [8] of the same substance?
**A.** The interaction in pull-down was “interacted with ZmLLG1/2”.

**Q.** And the interaction in pull-down [9]?
**A.** The interaction in pull-down was “interacted with both ZmPEX proteins”.

**Q.** What about the interaction in pull-down [10] of the same substance?
**A.** Its interaction in pull-down is “interacted with ZmLLG1/2”.

**Q.** And the interaction in pull-down [5]?
**A.** Its interaction in pull-down is “interacted more strongly with ANX1/2 and BUPS1/2 compared with ZmRALF3”.

**Q.** What about the interaction in pull-down [6] of the same substance?
**A.** The interaction in pull-down was “interacted more strongly with ANX1/2 and BUPS1/2 compared with ZmRALF3”.

**Q.** What about the interaction in pull-down [7] of the same substance?
**A.** The interaction in pull-down was “interacted more strongly with ANX1/2 and BUPS1/2 compared with ZmRALF3”.

**Q.** And the interaction in pull-down [11]?
**A.** The interaction in pull-down was “interacted with both ZmPEX proteins”.

**Q.** With “MARLGAGAVLTLLLAVAAAAAFLAVPASAKVGDLSAVEFVAARGSSIPGQRSSKCSGAVGECGVDEEEELGLSGGGGIGAGDALRRTLAQRKPTNRYISYAALRADQVPCNKRGRSYYTNCAAQTAANPYRRGCSAITRCARSMN (disulfide (positions not given here)) [ZmRALF3]” as the substance, how does the interaction in pull-down [8] read?
**A.** The interaction in pull-down was “interacted with ZmLLG1/2”.

**Q.** And the interaction in pull-down [9]?
**A.** The interaction in pull-down was “interacted with both ZmPEX proteins”.

**Q.** And the interaction in pull-down [10]?
**A.** Its interaction in pull-down is “interacted with ZmLLG1/2”.

**Q.** And the interaction in pull-down [11]?
**A.** Its interaction in pull-down is “interacted with both ZmPEX proteins”.

**Q.** For “MBP-tagged ectodomain of ZmFERL1 (domain or fragment)”, which Kd [12] is on record?
**A.** The Kd was 1730 nM.

**Q.** Which interaction in pull-down [5] does the source give for “MGEAKLNNVTVLLVALLLLSSGVQDAAAMPGTLNYDAIVADEPNGKNKDLYRPVANANKYTRGCEPIERCRGAR (disulfide 64-70 (inferred)) [ZmRALF5]” here?
**A.** Its interaction in pull-down is “did not interact with Arabidopsis CrRLK1Ls”.

**Q.** What about the interaction in pull-down [6] of the same substance?
**A.** Its interaction in pull-down is “did not interact with Arabidopsis CrRLK1Ls”.

**Q.** And the interaction in pull-down [7]?
**A.** Its interaction in pull-down is “did not interact with Arabidopsis CrRLK1Ls”.

**Q.** Which Kd [13] does the source give for “ZmFERL7 ectodomain as used in MST (tag not told: MBP or GST construct) (domain or fragment)” here?
**A.** Its Kd is 615 nM.

**Q.** And the Kd [14]?
**A.** The Kd was 3530 nM.

**Q.** Which Kd [13] does the source give for “ZmFERL9 ectodomain as used in MST (tag not told: MBP or GST construct) (domain or fragment)” here?
**A.** The Kd was 545 nM.

**Q.** What about the Kd [14] of the same substance?
**A.** The Kd was 1900 nM.
